# Test results reported in ChEMBL document CHEMBL1141864, “Structure-activity relationships in 1,4-benzodioxan-related compounds. 8.(1) {2-[2-(4-chlorobenzyloxy)phenoxy]ethyl}-[2-(2,6-dimethoxyphenoxy)ethyl]amine (clopenphendioxan) as a tool to highlight the involvement of alpha1D- and alpha1B-adrenoreceptor subtypes in the regulation of human PC-3 …” (J Med Chem, 2005).
# Activity calls are given as the source filed them. No cut-off for these calls is given here.
# How the values were obtained:
# PC-3 [1] = test: Inhibition of NE-induced increase of PC3 cell proliferation using ELISA BrdU; type: functional, cell-based; conditions: Homo sapiens
# Summary of the method: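 PC-3 cells (7×10^4/well) plated 24 h, then given noradrenaline (0–50 μM) alone or with antagonist (1 μM, or 0.5 μM for one compound) for 16 h. BrdU added for the last 4 h and read by colorimetric ELISA as % growth; mean ± SD of three experiments.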
# [2] = target: T1, Alpha-1D adrenergic receptor (Rattus norvegicus) (UniProt P23944); test: ADRA1D blocking activity assessed by antagonism of (-)-NE induced contractions on isolated rat thoracic aorta; type: functional, tissue-based
# T1 sequence (whole entry): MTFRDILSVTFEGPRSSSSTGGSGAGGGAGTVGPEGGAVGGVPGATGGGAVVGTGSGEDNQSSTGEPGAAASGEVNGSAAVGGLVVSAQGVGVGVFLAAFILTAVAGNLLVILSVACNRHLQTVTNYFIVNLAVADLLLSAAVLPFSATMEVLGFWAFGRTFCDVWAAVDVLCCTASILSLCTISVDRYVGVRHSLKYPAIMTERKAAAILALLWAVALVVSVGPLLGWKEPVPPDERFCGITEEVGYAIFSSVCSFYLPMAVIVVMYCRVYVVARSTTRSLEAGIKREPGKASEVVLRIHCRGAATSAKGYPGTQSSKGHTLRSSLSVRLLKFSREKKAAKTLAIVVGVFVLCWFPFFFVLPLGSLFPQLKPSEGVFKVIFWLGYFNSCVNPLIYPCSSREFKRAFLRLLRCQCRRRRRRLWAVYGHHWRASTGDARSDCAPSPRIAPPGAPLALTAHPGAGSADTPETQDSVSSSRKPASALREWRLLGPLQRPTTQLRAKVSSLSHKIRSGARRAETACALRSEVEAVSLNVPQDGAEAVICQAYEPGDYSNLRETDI
# Summary of the method: (§1)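 Isolated rat tissue: each antagonist concentration tested four times over 0.01–1 μM; pK_B calculated by van Rossum method from shifts of (-)-noradrenaline contraction curves (vas deferens, α1A; thoracic aorta, α1D) or (-)-phenylephrine contraction curves (spleen, α1B).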
# PC-3 [3] = test: Cytotoxic activity on human PC3 prostate cancer cells by SRB assay; type: functional; conditions: Homo sapiens, PC-3
# Summary of the method: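 NCI-protocol SRB assay on PC-3 cells grown in DMEM/10% FBS/2 mM glutamine. Seeded 24 h, then compounds in medium for 48 h at 37 °C, 5% CO2, in quadruplicate. A time-zero plate was read. Cells TCA-fixed, stained with 0.4% SRB, absorbance at 520 nm. GI50, TGI and LC50 interpolated from % growth versus log concentration.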
# [4] = target: T2, Alpha-1B adrenergic receptor (Rattus norvegicus) (UniProt P15823); test: ADRA1B blocking activity assessed by antagonism of (-)-phenylephrine induced contractions on isolated rat spleen; type: functional, tissue-based; summary of the method: as §1
# T2 sequence (whole entry): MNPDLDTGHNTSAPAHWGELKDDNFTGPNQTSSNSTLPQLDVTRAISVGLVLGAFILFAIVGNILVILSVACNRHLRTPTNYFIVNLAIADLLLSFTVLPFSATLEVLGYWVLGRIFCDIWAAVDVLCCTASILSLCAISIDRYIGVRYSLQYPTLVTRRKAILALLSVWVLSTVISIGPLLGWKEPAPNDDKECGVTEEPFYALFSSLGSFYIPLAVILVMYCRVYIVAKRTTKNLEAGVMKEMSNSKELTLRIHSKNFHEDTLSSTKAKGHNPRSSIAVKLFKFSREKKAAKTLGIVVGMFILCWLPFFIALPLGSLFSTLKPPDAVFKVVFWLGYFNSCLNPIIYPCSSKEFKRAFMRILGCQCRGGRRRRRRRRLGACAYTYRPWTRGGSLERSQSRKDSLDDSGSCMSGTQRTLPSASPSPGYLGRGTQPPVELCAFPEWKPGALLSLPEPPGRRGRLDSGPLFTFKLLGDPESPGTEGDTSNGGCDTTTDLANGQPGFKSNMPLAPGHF
# [5] = target: T3, Alpha-1A adrenergic receptor (Rattus norvegicus) (UniProt P43140); test: ADRA1A blocking activity assessed by antagonism of (-)-NE induced contractions on isolated rat prostatic vas deferens; type: functional, tissue-based; summary of the method: as §1
# T3 sequence (whole entry): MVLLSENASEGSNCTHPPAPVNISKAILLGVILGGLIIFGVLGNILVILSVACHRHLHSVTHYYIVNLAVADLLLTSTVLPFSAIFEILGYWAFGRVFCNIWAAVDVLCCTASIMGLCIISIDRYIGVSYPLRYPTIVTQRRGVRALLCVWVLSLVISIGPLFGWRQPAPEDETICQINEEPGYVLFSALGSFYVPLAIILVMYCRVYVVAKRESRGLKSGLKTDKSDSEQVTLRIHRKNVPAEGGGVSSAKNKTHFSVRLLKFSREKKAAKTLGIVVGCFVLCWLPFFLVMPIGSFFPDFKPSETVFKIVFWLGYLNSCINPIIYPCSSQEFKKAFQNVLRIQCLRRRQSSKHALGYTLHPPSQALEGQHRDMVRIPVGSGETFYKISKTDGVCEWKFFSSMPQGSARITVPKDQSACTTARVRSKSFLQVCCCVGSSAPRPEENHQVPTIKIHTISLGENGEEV
# PC-3 [6] = test: Ability to stimulate PC3 cell proliferation by BrdU incorporation using colorimetric ELISA at 50 uM; type: functional, Homo sapiens
# Summary of the method: (§2)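 PC-3 cells (DMEM, 10% FBS, 2 mM L-glutamine) seeded at 7 × 10⁴/well, settled 24 h at 37 °C, 5% CO₂. NE added (0, 0.1, 1, 10, 50 μM) for 16 h. BrdU present during the last 4 h; incorporation read by colorimetric BrdU cell-proliferation ELISA. Expressed as % growth vs untreated. Mean ± SD of three separate experiments.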
# PC-3 [7] = test: Ability to stimulate PC3 cell proliferation by BrdU incorporation using colorimetric ELISA at 10 uM; type: functional, Homo sapiens; summary of the method: as §2
SMILES,Activity (PC-3 [1]),pKb [2],TGI (PC-3 [3]),pKb [4],pKb [5],GI50 (PC-3 [3]),LC50 (50% lethal concentration) (PC-3 [3]),Activity (PC-3 [6]),Activity (PC-3 [7])
COc1cc2nc(N3CCN(C(=O)C4COc5ccccc5O4)CC3)nc(N)c2cc1OC (centres undefined) [DOXAZOSIN],inactive,8.97,49 µM,9.51,8.69,,,,
COc1cccc(OC)c1OCCNCCOc1ccccc1OCc1ccc(OC(C)C)cc1,,9.14,17.8 µM,8.62,8.17,2 µM,63.1 µM,,
CCOc1ccc(COc2ccccc2OCCNCCOc2c(OC)cccc2OC)cc1,,9.11,18.2 µM,8.23,8.5,5.2 µM,51.3 µM,,
NC[C@H](O)c1ccc(O)c(O)c1 [NOREPINEPHRINE],,,,,,,,65%,33%
